Experiments:
[1] = target: Free fatty acid receptor 1 (Homo sapiens) (UniProt O14842); assay: Agonist activity at human FFA1 receptor expressed in CHO cells assessed as intracellular calcium influx at 100 nM measured for 90 sec by Fluo-4-AM dye based FLIPR assay relative to control; assay type: functional, cell-based
How it was run: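 CHO cells stably expressing human FFA1 (NM_005303), 15 K cells/well, grown 12 h at 37 °C in 5% CO2, then HBSS wash. Ca2+ signal read by FLIPR for 90 s after addition. Activity = (test − vehicle)/(10 µM γ-linolenic acid − vehicle) × 100; mean of three independent experiments.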

[2] = 1-octanol-phosphate buffer distribution coefficient, log D of compound at 100 uM at pH 7.4 after 24 hrs by HPLC based shake flask method; assay type: physicochemical
How it was run: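 Final concentration 100 µM, diluted from 10 mM DMSO stock, in 1:1 0.01 M phosphate buffer pH 7.4 and 1-octanol. Shaken 700 rpm for 24 h, then 1 h phase separation. Octanol phase diluted ×10 before HPLC, buffer phase injected directly, each in duplicate. LogD = octanol/buffer peak area at 254 nm, corrected with two calibration points; three independent experiments.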

Mus musculus [3] = assay: Hypoglycemic effect in normal ICR mouse assessed as decrease in blood glucose AUC (0 to 2 hrs) at 50 mg/kg, po administered as single dose 30 mins prior to glucose challenge by OGTT relative to control; assay type: functional; parameters: scale not given: the % may be the effect or the level left
How it was run: (§1)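 Ten-week-old male ICR mice, fasted 12 h, randomized n = 6 per group. Single oral dose in 0.5% CMC given 30 min before oral glucose 3 g/kg. Tail-vein blood glucose measured by test strips at −30, 0, 15, 30, 45, 60 and 120 min; AUC0-2h calculated; mean ± SEM, Student's t-test vs vehicle.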

Mus musculus [4] = assay: Hypoglycemic effect in normal ICR mouse assessed as decrease in plasma glucose level at 50 mg/kg, po administered as single dose 30 mins prior to glucose challenge by OGTT relative to control; assay type: functional, organism-based; details: TDE = time-dependent effect; how it was run: as §1
Mus musculus [5] = assay: Hypoglycemic effect in fasting STZ-induced type-2 diabetic C57BL/6 mouse assessed as decrease in blood glucose AUC (0 to 2 hrs) at 50 mg/kg, po administered as single dose 30 mins prior to glucose challenge by OGTT relative to control; assay type: functional; parameters: scale not given: the % may be the effect or the level left
How it was run: (§2)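 Male C57BL/6 mice on high-fat diet (45% kcal fat) for 4 weeks, then STZ 80 mg/kg i.p., then high-fat diet another 4 weeks. Fasting glucose ≥11.1 mmol/L taken as diabetic. Fasted 12 h, n = 6 per group. Oral dose in 0.5% CMC 30 min before oral glucose 2 g/kg. Tail-vein glucose by test strips at −30, 0, 15, 30, 45, 60 and 120 min; AUC0-2h; mean ± SEM.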

Mus musculus [6] = assay: Hypoglycemic effect in fasting STZ-induced type-2 diabetic C57BL/6 mouse assessed as decrease in blood glucose AUC (0 to 2 hrs) at 20 mg/kg, po administered as single dose 30 mins prior to glucose challenge measured by OGTT relative to control; assay type: functional; parameters: scale not given: the % may be the effect or the level left; how it was run: as §2

Chain of Free fatty acid receptor 1 (Homo sapiens) (O14842 whole entry): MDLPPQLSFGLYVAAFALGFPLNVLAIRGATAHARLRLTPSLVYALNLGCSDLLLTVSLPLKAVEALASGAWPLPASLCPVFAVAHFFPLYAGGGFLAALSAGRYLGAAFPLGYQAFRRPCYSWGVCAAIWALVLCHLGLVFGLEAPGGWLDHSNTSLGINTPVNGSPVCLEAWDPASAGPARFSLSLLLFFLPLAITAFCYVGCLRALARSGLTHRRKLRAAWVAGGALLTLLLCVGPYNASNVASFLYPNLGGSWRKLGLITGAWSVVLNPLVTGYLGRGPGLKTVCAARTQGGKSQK

| Compound | Activity [1] [%] | logD at 24 h, 100 µM [2] | further results |
| --- | --- | --- | --- |
| O=C(O)COc1ccc(OCc2cn(-c3ccccc3Cl)nn2)cc1F | 11.3 | – | – |
| O=C(O)CC1COc2cc(OCc3cn(-c4cccc(Cl)c4)nn3)ccc21 (stereo unspecified) | 22.8 | 1.09 | – |
| O=C(O)COc1ccc(OCc2cn(-c3c(Cl)cccc3Cl)nn2)cc1F | 29.7 | 2.16 | Activity (Mus musculus [3]): 17.7%; Activity (Mus musculus [4]): Tde |
| O=C(O)CC1COc2cc(OCc3cn(-c4ccccc4Cl)nn3)ccc21 (stereo unspecified) | 9.34 | – | – |
| O=C(O)CC1COc2cc(OCc3cn(-c4ccccc4F)nn3)ccc21 (stereo unspecified) | 6.69 | – | – |
| Cc1ccc(Cl)cc1-n1cc(COc2ccc(OCC(=O)O)c(F)c2)nn1 | 36.1 | 1.95 | Activity (Mus musculus [3]): 21.4%; Activity (Mus musculus [5]): 14.2%; Activity (Mus musculus [4]): Tde |
| Cc1cccc(-n2cc(COc3ccc(OCC(=O)O)cc3)nn2)c1 | 11.8 | – | – |
| Cc1ccc(Cl)cc1-n1cc(COc2ccc3c(c2)OCC3CC(=O)O)nn1 (stereo unspecified) | 33.8 | 2.08 | Activity (Mus musculus [3]): 16.8%; Activity (Mus musculus [4]): Tde |
| O=C(O)COc1ccc(OCc2cn(-c3ccccc3)nn2)cc1F | 5.83 | -0.23 | – |
| COc1cccc(-n2cc(COc3ccc(OCC(=O)O)c(F)c3)nn2)c1 | 24.4 | 0.52 | Activity (Mus musculus [4]): Tde |
| O=C(O)COc1ccc(OCc2cn(-c3ccccc3)nn2)cc1 | 0.64 | – | – |
| O=C(O)CC1COc2cc(OCc3cn(-c4ccc(Cl)cc4)nn3)ccc21 (stereo unspecified) | 24.7 | – | Activity (Mus musculus [4]): Tde |
| O=C(O)CC1COc2cc(OCc3cn(-c4c(Cl)cccc4Cl)nn3)ccc21 (stereo unspecified) | 21.7 | 1.96 | – |
| COc1cccc(-n2cc(COc3ccc4c(c3)OCC4CC(=O)O)nn2)c1 (stereo unspecified) | 19.4 | – | – |
| O=C(O)COc1ccc(OCc2cn(-c3ccc(F)cc3)nn2)cc1F | 20.4 | 0.92 | – |
| CCOc1ccc(-n2cc(COc3ccc(OCC(=O)O)c(F)c3)nn2)cc1 | 7.62 | – | – |
| CC(C)(C)c1ccc(-n2cc(COc3ccc(OCC(=O)O)c(F)c3)nn2)cc1 | 4.53 | – | – |
| Cc1cc(OCCCS(C)(=O)=O)cc(C)c1-c1cccc(COc2ccc3c(c2)OC[C@H]3CC(=O)O)c1 [FASIGLIFAM] | – | – | Activity (Mus musculus [6]): 32.5% |
| O=C(O)COc1ccc(OCc2cn(-c3ccc(Cl)cc3)nn2)cc1 | 19.4 | – | – |
| O=C(O)COc1ccc(OCc2cn(-c3cccc(Cl)c3)nn2)cc1F | 22.7 | – | – |
| COc1ccccc1-n1cc(COc2ccc(OCC(=O)O)c(F)c2)nn1 | 14.6 | – | – |
| O=C(O)COc1ccc(OCc2cn(-c3ccc(Cl)cc3)nn2)cc1F | 26.1 | 1.37 | Activity (Mus musculus [4]): Tde |
| O=C(O)CC1COc2cc(OCc3cn(-c4ccc(OCc5ccccc5)cc4)nn3)ccc21 (stereo unspecified) | 3.67 | – | – |
| Cc1ccc(-n2cc(COc3ccc(OCC(=O)O)cc3)nn2)cc1 | 16.4 | 0.89 | – |
| O=C(O)CC1COc2cc(OCc3cn(-c4ccccc4)nn3)ccc21 (stereo unspecified) | 0.76 | – | – |
| O=C(O)COc1ccc(OCc2cn(-c3ccc(F)cc3)nn2)cc1 | 13.8 | – | – |

From ChEMBL document CHEMBL4428117, “Discovery of novel free fatty acid receptor 1 agonists bearing triazole core via click chemistry” (Bioorg Med Chem, 2016)
